# In the library only some 9.4% were active in any assay of this set; here they are far more common.
# Beta apoptosis – blocks beta cell apoptosis. INS-1E cytokine-induced death, ATP luminescence, 48 h; percent of positive-control rescue, neutral wells zero. AID 435005. hit rate 0.8% among 300,000. protection from apoptosis, % (no concentration beside the values);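 active = Every replicate reaches about 75%, or at least half do and their mean reaches it too, limit read from the data; inconclusive = At least half of replicates reach the limit but their mean does not; inactive = Under half of replicates reach the limit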;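 also: higher means more ATP so stronger rescue from cytokine killing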
# CSC inhib – blocks cancer stem cells; cancer stem cell-like cells viability, luminescence; inhibition, % at 7.5 µM; hit rate 1.1% among 300,000; in the data active = inhibition above about 75%; inconclusive = no clear call, values can overlap the other calls; tested in HMLE shEcad cells
# Mdm2-MdmX inh – human Mdm2/MdmX binding inhibition; O15151+Q00987; inhibition, % at 8 µM; hit rate 3% among 330,000; SaOS-2 split-luciferase Mdm2/MdmX complementation, luminescence; AID 485346;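 active = inhibition of at least 50% at 8 µM in the primary screen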
# SKKanGAS inh – SKKanGAS growth inhibition. S. pyogenes SKKanGAS, kanamycin growth, BacTiter-Glo, 6 h. inhibition, % at 7.5 µM. hit rate 1.3% among 300,000. AID 1662;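 active = mean replicate score, as percent of positive control median, at least 50; inconclusive = mean below 50 but one replicate at or above 50; inactive = mean and every replicate below 50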;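 also: strain carries kanamycin resistance gene driven by streptokinase promoter and grows in 40 µg/ml kanamycin; loss of luminescence reflects streptokinase promoter inhibition or plain growth inhibition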
# Lmaj promast – Leishmania major promastigote growth inhibition; Leishmania major promastigotes, resazurin fluorescence viability; inhibition, % at 10 µM; hit rate 9% among 200,000; in the data active = inhibition above about 50%;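 also: promastigotes grown with compound for 44 hours at 28 °C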
# T cruzi inh – blocks replication of Trypanosoma cruzi; T. cruzi beta-gal in NIH3T3, luminescence, 90 h; hit rate 1.4% among 300,000; inhibition, % (no concentration beside the values);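 active = mean inhibition across valid replicates above about 55%, limit read from the data; inconclusive = mean below that limit but half or more replicates reach it; inactive = mean below it, under half of replicates reach it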;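 also: signal also drops with host cell toxicity which is not excluded here; higher percent means less beta-gal luminescence so fewer parasites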
#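 System: NIH/3T3 fibroblasts plus reporter T. cruzi. Medium: DMEM plus 2% FBS. Probe or stimulus: 5000 reporter trypomastigotes per well. Compound: single 50 nL compound addition per well in DMSO. Incubation: co-culture of at least 90 h after 3 h attachment. Detection: GalScreen β-gal luminescence, detergent lysis, 60 min. Evaluation: parasite load inhibition, %.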
# A number is an active result; 0 = inactive; ? = inconclusive; - = not tested or not shown.
SMILES,Beta apoptosis,CSC inhib,Mdm2-MdmX inh,SKKanGAS inh,Lmaj promast,T cruzi inh
COc1ccc(NC(=O)Cn2c(=O)n(-c3ccccc3)c(=O)c3oc4ccccc4c32)c(OC)c1,0,0,0,0,61,0
O=C(COC(=O)C1CCN(S(=O)(=O)c2ccccc2)CC1)NC(=O)c1ccc(OC(F)F)cc1,0,0,0,0,57,0
CN1CCN(CC(C)(C)NS(=O)(=O)c2ccc(Cl)cc2)CC1,0,0,0,0,94.3,70.1
CCCC1(C(=O)OC)NC(c2ccc(OC)cc2OC)C2C(=O)N(c3cccc(C(C)=O)c3)C(=O)C21 (stereo not given),0,0,0,0,-,0
C/C(=N/NC(=S)Nc1cccc(C)c1)c1cccc([N+](=O)[O-])c1,0,0,0,0,0,56.5
COc1cc(CCC(=O)Nc2ccc(C)c(S(=O)(=O)N(C)C)c2)cc(OC)c1OC,0,0,0,0,0,0
O=C(Nn1c(-c2ccncc2)nc2ccccc2c1=O)c1ccc(Br)cc1,-,0,0,0,0,67
S=C(Nc1ccc(Cl)cc1)c1nc2ccccc2[nH]1,0,0,0,76,88,0
CN(C)C(CNC(=O)c1cc(-c2ccco2)nc2ccccc12)c1ccccc1 (stereo not given),0,0,0,-,-,-
Nc1ncnc(Nc2ccc(F)cc2)n1,0,0,0,0,57,0
COc1ccc(C2CC(=O)c3cnn(-c4nc(C)cc(C)n4)c3C2)cc1 (stereo not given),0,0,0,-,78.2,0
CCn1c2ccccc2c2cc(NC(=O)CNCC3CCCO3)ccc21 (stereo not given),0,0,0,0,0,69
Cn1c(NCC(O)CO)nc2c1c(=O)n(Cc1ccc(Cl)c(Cl)c1)c(=O)n2C (stereo not given),0,0,0,0,72.7,0
CCCCC(=O)Nc1ccc(NC(=O)c2cccs2)cn1,0,0,0,0,83,0
Cc1ccc(CC2CC(=O)N(c3nc4ccccc4s3)C2=O)cc1 (stereo not given),0,0,0,0,0,0
CSCCOC(=O)c1[nH]c2c(c1C)C(=O)CC(c1ccco1)C2 (stereo not given),0,0,0,0,0,0
CC(O)CNc1nc2c(c(=O)n(Cc3cccc(Cl)c3)c(=O)n2C)n1C (stereo not given),0,0,0,0,-,0
CCC(C)c1ccc(OCCN2CCCC2)cc1 (stereo not given),0,0,0,0,96,0
CC1Cc2ccccc2N1C1=CC(=O)CCC1 (stereo not given),0,0,0,0,98,0
COc1ccccc1NS(=O)(=O)c1cccc(NC(=O)c2nn(C)c(=O)c3ccccc23)c1,0,-,0,-,-,-
Cc1ccc2nc(Cl)c(C3CC(c4cccs4)=NN3C(=O)CCCC(=O)O)cc2c1 (stereo not given),0,0,0,0,57,0
CCN1CCN(C(=S)NCCc2ccccc2)CC1,0,0,0,0,86.2,0
O=c1c2cc(N3CCOCC3)ccc2[nH]c(=S)n1Cc1ccc(Cl)cc1,0,0,0,0,0,0
COC(=O)C1=C(C)NC2=C(C(=O)CCC2)C1c1cn(Cc2ccc(Cl)cc2Cl)nc1-c1ccccc1 (stereo not given),0,0,0,0,57,0
O=C(c1ccc(COc2ccccc2Br)o1)N1CCCCCC1,0,0,0,0,0,0
SMILES,Beta apoptosis,CSC inhib,Mdm2-MdmX inh,SKKanGAS inh,Lmaj promast,T cruzi inh
C=CCc1cc(Cl)ccc1OCCOCCNC(C)(C)C,0,0,0,0,99,0
COCCN(CCOC)S(=O)(=O)c1ccc(C(=O)Nc2nc(-c3ccncc3)cs2)cc1,0,0,0,-,85,-
O=C(NNC(=O)c1ccccn1)c1cccc([N+](=O)[O-])c1,0,0,0,0,57.6,0
CCN1C(=O)c2cccc3c(S(=O)(=O)NCc4cccnc4)ccc1c23,0,0,0,0,70.4,0
Cc1ccc(-c2nnc(NC3CCCCC3)c3ccccc23)cc1S(=O)(=O)N1CCN(C)CC1,0,0,0,0,96,0
COc1ccc(/C(O)=C/c2nc3ccc(C(=O)NCCc4cccc(C)c4)cc3[nH]c2=O)cc1OC,0,0,0,0,0,0
CC(C)c1ccc(-c2nn(-c3ccccc3)cc2C2C(C#N)=C(N)OC3=C2C(=O)CC(C)(C)C3)cc1 (stereo not given),0,0,0,0,77.5,0
O=C(CSc1nc2ccccc2c(=O)n1-c1ccccc1)N/N=C/C=C/c1ccccc1[N+](=O)[O-],0,78,0,0,0,0
N#CC1=C(N)N(c2ccc(F)cc2)C2=C(C1c1ccc(O)cc1)S(=O)(=O)CC2 (stereo not given),-,-,-,-,0,-
O=C(NCc1ccc(F)cc1)c1cc2c(s1)CS(=O)(=O)C2,0,0,0,0,-,0
O=C(CNC(=O)c1ccc(Cl)cc1Cl)OCn1nnc2ccccc2c1=O,0,0,0,0,-,0
COc1ccc(-c2ccc(OC)cc2)cc1,0,0,0,0,0,0
Cc1nc2ccc(NC(=O)CCS(=O)(=O)c3ccccc3)cc2s1,0,0,0,0,0,0
Cc1nn2c(COc3ccc(NC(=O)c4ccccc4Cl)cc3)nnc2c2ccccc12,0,90,0,87,0,0
Fc1ccccc1N1CCN(C(c2cccs2)c2nnnn2CCc2ccccc2)CC1 (stereo not given),-,0,0,-,0,-
COc1ccccc1CNC(=O)CSc1ccc(-c2cccs2)nn1,0,0,0,0,75.0,0
Cc1ccc(NC(=O)CSCC(=O)Nc2ccccc2N2CCCCC2)cc1,0,0,0,0,-,0
COc1ccc(S(=O)(=O)N2CCN(Cc3cccc([N+](=O)[O-])c3)CC2)cc1,0,0,0,0,-,0
Cc1ccc(-c2ccc(SCC(=O)c3ccccc3)nn2)cc1,0,0,0,0,0,0
COc1ccc(CCC(=O)OCC(=O)Nc2sccc2C#N)cc1,0,0,0,-,-,-
CC(C)CCNC(=O)CN(Cc1ccc(F)cc1)C(=O)CCC(=O)Nc1ccccn1,0,0,0,0,-,0
O=C(CCN=C1NS(=O)(=O)c2ccccc21)OCc1ccccc1,0,0,0,0,-,0
CC(=O)c1c(C(C)=O)c(C)n(-c2ccc(C)c(NC(=O)c3ccccc3Cl)c2)c1C,0,0,0,0,53,0
Cc1nc2ccc(NC(=O)c3ccc([N+](=O)[O-])cc3)cc2[nH]1,0,0,0,0,-,0
O=C(COc1ccc(Br)cc1Cl)NC1CCN(Cc2ccccc2)CC1,0,0,0,0,-,61
SMILES,Beta apoptosis,CSC inhib,Mdm2-MdmX inh,SKKanGAS inh,Lmaj promast,T cruzi inh
Cc1ccc2nc(C3CCCN(C(=S)Nc4ccccc4C)C3)[nH]c2c1 (stereo not given),0,0,0,0,0,67
CS(=O)(=O)N1CCN(c2ccccc2NC(=O)c2cc(Br)ccc2Cl)CC1,0,-,0,0,0,0
CCN(CC)CC#CC(OC)(c1ccccc1)c1ccccc1,0,-,0,0,64,0
COCCn1nnnc1C(c1ccccc1OC)N1CCc2ccccc2C1 (stereo not given),0,0,0,0,85,0
FC(F)(F)c1ccc(Oc2ccc3ccccc3c2Br)nc1,0,-,0,63.0,0,0
COc1ccccc1C(=O)Nc1ccc(NC(=O)C2CCCCC2)nc1,0,0,0,0,-,0
Cc1cc(C(=O)NNC2CC(=O)N(c3ccc4ccccc4c3)C2=O)c(C)o1 (stereo not given),0,0,0,0,0,0
C=C1CN(Cc2ccccc2)S(=O)(=O)c2ccccc21,-,0,0,0,-,0
